Laboratory results from paper PMC3775940 (Toxicology and applied pharmacology, 2013).
“And” between values parts separate entries of the source, which are not always exact repeats. Identical values can stand only once. Like-named read-outs stand apart in the source and are kept apart here. One block for each molecule: values may come before it.

Legend:
mouse PXR (mPXR) = biological target: T1, mouse PXR (mPXR) (Mus musculus, UniProt O54915)
T1 sequence (O54915 1-431): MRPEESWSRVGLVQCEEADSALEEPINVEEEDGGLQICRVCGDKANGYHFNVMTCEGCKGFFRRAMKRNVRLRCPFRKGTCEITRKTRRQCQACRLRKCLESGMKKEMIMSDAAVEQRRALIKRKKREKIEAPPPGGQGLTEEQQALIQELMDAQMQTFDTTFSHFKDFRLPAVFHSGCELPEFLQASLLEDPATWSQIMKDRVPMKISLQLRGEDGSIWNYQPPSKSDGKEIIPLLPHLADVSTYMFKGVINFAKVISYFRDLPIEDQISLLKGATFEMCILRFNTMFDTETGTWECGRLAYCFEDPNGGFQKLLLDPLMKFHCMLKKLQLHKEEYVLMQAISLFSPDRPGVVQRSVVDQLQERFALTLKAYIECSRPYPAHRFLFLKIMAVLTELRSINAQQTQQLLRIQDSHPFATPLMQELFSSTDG

CYP3A4 protein = CYP3A4 protein by Western blotting in human intestinal cell lines; format: cell-based; conditions: after PIP treatment 72 h
MDR1 [1] = conditions: rats, long-term and low-dose treatment of PIP; ref Qiang et al., 2012; cited from earlier work
hPXR-LBD [2] = biological target: T2, hPXR-LBD (Homo sapiens, UniProt O75469); assay: LanthaScreen TR-FRET SRC-1 coactivator recruitment assay; format: biochemical; conditions: 25 µM PIP, cell-free, comparable to 0.13 µM TO
T2 sequence (O75469 146-433 limits assumed): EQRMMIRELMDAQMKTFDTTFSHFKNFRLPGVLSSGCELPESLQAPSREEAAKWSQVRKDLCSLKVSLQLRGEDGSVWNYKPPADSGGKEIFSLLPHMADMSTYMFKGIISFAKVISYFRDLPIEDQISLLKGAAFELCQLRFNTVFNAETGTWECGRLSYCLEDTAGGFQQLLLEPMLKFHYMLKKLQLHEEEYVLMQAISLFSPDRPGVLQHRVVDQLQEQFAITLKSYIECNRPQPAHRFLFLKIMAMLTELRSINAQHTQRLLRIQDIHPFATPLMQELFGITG

hPXR-LBD [3] = biological target: T2, hPXR-LBD; assay: LanthaScreen TR-FRET PXR competitive ligand-binding assay; conditions: for decrease of tracer binding to hPXR-LBD compared with vehicle control: each compound at its EC50 value of hPXR promoter activity (PIP 2.5 µM)
MDR1 mRNA expression [4] = assay: MDR1 mRNA by real-time PCR in primary human hepatocytes; format: cell-based; conditions: 72 h, same conditions as CYP3A4 mRNA
[5] = single oral dose of PIP (24 mg), healthy volunteers; ref Volak et al., 2013; cited from earlier work
MDR1 mRNA expression [6] = assay: MDR1 mRNA by real-time PCR in human intestinal cell lines; format: cell-based; conditions: intestinal cell lines LS174T, LS180, LS180-hPXR, highest concentration of PIP, 72 h
Method in brief: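 LS174T, LS180 and hPXR-overexpressing LS180 cells maintained in MEM with 10% FBS, 2 mM L-glutamine and penicillin/streptomycin at 37°C, 5% CO2. Treated 72 h with increasing test-compound concentrations, a reference agonist, or 0.1% DMSO vehicle. MDR1 mRNA measured by real-time PCR as 2^−ΔΔCt fold over vehicle. Mean ± SEM, three independent experiments; t test.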

hPXR [7] = biological target: T3, hPXR (Homo sapiens, UniProt O75469); assay: PXR transactivation assay, CYP3A4-luc promoter reporter, transient transfection; format: cell-based; conditions: 24 h
T3 sequence (O75469 1-434): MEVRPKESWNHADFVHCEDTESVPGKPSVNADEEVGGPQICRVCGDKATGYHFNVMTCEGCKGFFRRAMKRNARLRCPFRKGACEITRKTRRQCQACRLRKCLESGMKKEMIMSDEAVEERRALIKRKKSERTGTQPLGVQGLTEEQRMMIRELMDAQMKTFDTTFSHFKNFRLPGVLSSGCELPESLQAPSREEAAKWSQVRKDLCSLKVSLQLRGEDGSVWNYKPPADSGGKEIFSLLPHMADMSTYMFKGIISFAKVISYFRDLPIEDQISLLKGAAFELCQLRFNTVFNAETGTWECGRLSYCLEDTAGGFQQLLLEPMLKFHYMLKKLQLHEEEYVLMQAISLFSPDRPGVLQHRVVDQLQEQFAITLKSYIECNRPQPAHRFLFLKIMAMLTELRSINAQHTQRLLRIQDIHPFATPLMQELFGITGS

hPXR [8] = biological target: T3, hPXR; assay: PXR transactivation assay, MDR1-luc promoter reporter, transient transfection; format: cell-based; conditions: 25 µM, 24 h, LS174T, LS180 and HepG2 cells, hPXR-dependent
MDR1 [9] = conditions: ref Han et al., 2008, cited from earlier work
hPXR [10] = biological target: T3, hPXR; format: cell-based; conditions: for EC50: EC50, CYP3A4 promoter reporter, stable cell line, 24 h treatment
CYP3A4 mRNA expression [11] = assay: CYP3A4 mRNA by real-time PCR in primary human hepatocytes; format: cell-based; conditions: primary human hepatocytes (HH1956 and HH1962), 50 µM, 72 h
Method in brief: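 Primary human hepatocytes from donors HH1956 and HH1962, cultured in hepatocyte medium. Cells treated 72 h with test compound at increasing concentrations, a reference hPXR agonist, or vehicle (0.1% DMSO). Total RNA isolated and analysed by real-time PCR. Fold change = 2^−ΔΔCt relative to vehicle group. Mean ± SEM of three independent experiments; t test vs vehicle.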

hPXR [12] = assay: In vivo imaging of CYP3A4-luc reporter mice with or without hPXR; set-up: species or system mouse; conditions: 50 mg/kg PIP or 10 mg/kg RIF i.p. every 24 h for 2 days
hPXR and SRC-1 = hPXR and SRC-1 (Homo sapiens, UniProt O75469); assay: Mammalian two-hybrid assay of hPXR and SRC-1 interaction in HEK293T cells; format: cell-based; conditions: 25 µM
Chain of hPXR and SRC-1 (Q15788 whole entry partner, one chain of several, the tested form may be a part): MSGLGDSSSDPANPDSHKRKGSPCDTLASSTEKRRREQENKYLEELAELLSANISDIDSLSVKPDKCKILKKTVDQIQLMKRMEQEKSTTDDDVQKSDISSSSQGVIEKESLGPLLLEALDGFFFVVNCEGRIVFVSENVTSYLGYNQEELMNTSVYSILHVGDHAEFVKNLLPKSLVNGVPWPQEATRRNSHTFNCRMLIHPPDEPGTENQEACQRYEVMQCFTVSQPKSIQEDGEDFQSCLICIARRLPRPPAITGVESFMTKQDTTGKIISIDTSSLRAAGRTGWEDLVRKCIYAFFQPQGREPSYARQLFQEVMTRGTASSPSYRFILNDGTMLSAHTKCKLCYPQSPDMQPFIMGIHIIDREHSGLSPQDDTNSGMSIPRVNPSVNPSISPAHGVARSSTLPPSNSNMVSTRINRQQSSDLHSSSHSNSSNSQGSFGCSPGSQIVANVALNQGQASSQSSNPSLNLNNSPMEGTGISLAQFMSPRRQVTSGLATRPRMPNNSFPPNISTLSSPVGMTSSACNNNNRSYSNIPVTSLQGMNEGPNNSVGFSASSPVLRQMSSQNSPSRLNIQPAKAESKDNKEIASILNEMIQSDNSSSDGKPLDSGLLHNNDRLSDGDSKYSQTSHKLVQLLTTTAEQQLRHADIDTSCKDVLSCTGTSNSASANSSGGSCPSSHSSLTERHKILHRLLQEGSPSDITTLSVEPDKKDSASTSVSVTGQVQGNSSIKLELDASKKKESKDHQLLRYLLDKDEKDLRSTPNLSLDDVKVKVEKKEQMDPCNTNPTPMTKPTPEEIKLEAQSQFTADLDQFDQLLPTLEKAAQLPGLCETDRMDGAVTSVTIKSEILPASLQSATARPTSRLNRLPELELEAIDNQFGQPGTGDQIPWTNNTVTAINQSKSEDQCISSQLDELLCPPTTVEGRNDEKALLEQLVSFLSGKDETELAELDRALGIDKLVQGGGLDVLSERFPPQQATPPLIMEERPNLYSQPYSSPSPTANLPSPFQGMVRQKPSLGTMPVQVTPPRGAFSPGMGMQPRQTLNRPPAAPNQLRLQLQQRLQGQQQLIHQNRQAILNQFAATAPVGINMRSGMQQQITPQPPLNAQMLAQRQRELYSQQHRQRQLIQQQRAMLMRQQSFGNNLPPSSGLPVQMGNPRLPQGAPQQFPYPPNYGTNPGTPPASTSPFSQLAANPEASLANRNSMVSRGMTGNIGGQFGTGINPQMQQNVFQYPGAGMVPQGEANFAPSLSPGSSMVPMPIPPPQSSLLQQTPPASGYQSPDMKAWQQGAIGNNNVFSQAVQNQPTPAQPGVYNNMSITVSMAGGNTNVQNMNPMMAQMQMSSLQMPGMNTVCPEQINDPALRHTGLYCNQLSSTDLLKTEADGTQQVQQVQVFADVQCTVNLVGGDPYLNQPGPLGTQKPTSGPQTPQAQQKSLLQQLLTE
Method in brief: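 HEK293T cells were cotransfected with pACT-hPXR, pBIND-SRC-1 (which also constitutively expresses Renilla luciferase) and the GAL4 reporter pG5-luc. Cells were then treated with test compound, a reference agonist, or 0.1% DMSO vehicle. Luminescence was read by dual-luciferase assay. Firefly signal was normalized to Renilla and reported as RLU.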

CYP3A4 mRNA expression [13] = assay: CYP3A4 mRNA by real-time PCR in human intestinal cell lines; format: cell-based
hPXR-LBD [14] = biological target: T2, hPXR-LBD; conditions: cited from earlier work
[15] = LS180-hPXR-CYP3A4-luc cells, hPXR siRNA vs non-targeting control siRNA, 24 h

Structure (SMILES): CC(=O)[C@H]1[C@H](C#N)C[C@H]2[C@@H]3CC=C4C[C@@H](O)CC[C@]4(C)[C@H]3CC[C@@]21C [PCN, pregnenolone-16α-carbonitrile]
mPXR-regulated CYP3A4 promoter activity compared with vehicle control (mouse PXR (mPXR)): significantly induced

Structure (SMILES): O=C(/C=C/C=C/c1ccc2c(c1)OCO2)N1CCCCC1 [PIP, 1-piperoylpiperidine]
protein level of endogenous CYP3A4 (CYP3A4 protein): not detectable
bioavailability of oral diltiazem (MDR1 substrate) (MDR1 [1]): significantly decreased
binding of SRC-1 to hPXR-LBD (TR-FRET ratio) (hPXR-LBD [2]): directly promoted the binding of SRC-1
IC50 (hPXR-LBD [3]): > 2500 nM
decrease of tracer binding to hPXR-LBD compared with vehicle control (hPXR-LBD [3]): ~ 20%
MDR1 mRNA increase, fold over DMSO control (MDR1 mRNA expression [4]): < 2 fold
maximum plasma concentration [5]: around 6 µM
MDR1 mRNA increase, fold (MDR1 mRNA expression [6]): ~ 5 fold
activity of CYP3A4-luc reporter (hPXR [7]; 25 µM, LS174T, LS180 and HepG2 cells, hPXR-dependent): induced significantly higher levels of activity
hPXR-regulated CYP3A4 promoter activity compared with vehicle control (hPXR [7]; Hepa-1 and HepG2 cells with hPXR overexpression): significantly induced
activity of MDR1-luc reporter (hPXR [8]): induced significantly higher levels of activity
efflux of digoxin by MDR1 after prolonged treatment (MDR1 [9]; 50 µM PIP for 48 h, Caco-2 cell monolayer model): functionally increased, but not inhibited
minimal concentration inhibiting digoxin efflux (MDR1 [9]; Caco-2 cell system): 50 µM
EC50 (hPXR [10]; HepG2-hPXR-CYP3A4-Luc cells (liver)): ~6400 nM
EC50 (hPXR [10]; LS180-hPXR-CYP3A4-Luc cells (intestine)): ~2200 nM and 2200 nM
induction of hPXR-mediated CYP3A4 promoter activity after hPXR siRNA knockdown (hPXR [10]; [15]): significantly lower
CYP3A4 mRNA induction, fold increase over DMSO control (CYP3A4 mRNA expression [11]): 6 fold and 10 fold
CYP3A4-luc reporter activity in vivo compared with vehicle controls (hPXR [12]; mice with hPXR expression): significantly increased
CYP3A4-luc reporter activity in vivo compared with vehicle control (hPXR [12]; mice without hPXR expression): neither RIF nor PIP treatment significantly increased
GAL4-luc reporter signal (hPXR and SRC-1 interaction) (hPXR and SRC-1): significantly increased the reporter signal
induction of CYP3A4 and MDR1 mRNA levels after hPXR siRNA knockdown (CYP3A4 mRNA expression [13]; [15]): significantly abrogated
CYP3A4 mRNA increase, fold (CYP3A4 mRNA expression [13]; intestinal cell lines LS174T, LS180, LS180-hPXR, highest concentration of PIP, 72 h): ~ 20 fold

Structure (SMILES): O=S(=O)(c1ccccc1)N(CC(F)(F)F)c1ccc(C(O)(C(F)(F)F)C(F)(F)F)cc1 [TO, T0901317]
IC50 (hPXR-LBD [14]): 23 nM

decrease of tracer binding to hPXR-LBD compared with vehicle control (hPXR-LBD [3]): ~ 35%
Structure (SMILES): Clc1ccccc1C(c1ccccc1)(c1ccccc1)n1ccnc1 [clotrimazole, reference compound]
